Laboratory results: ChEMBL document CHEMBL4689842, “EUbOPEN Chemogenomics Library wave 1” (2021)

System: Fibroblast
Test: Multiplex assay against human fibroblast
Type: toxicity, cell-based
Procedure, shortened: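 With compound added, live cells were imaged on a CQ1 microscope at 37°C and 5% CO2; staining with Hoechst33342, BioTracker Green Microtubule Cytoskeleton Dye, MitoTracker Red and Annexin V Alexa Fluor 680 had been done at seeding. The CellPathfinder machine-learning gating scheme split cells into Hoechst high-intensity objects or normal cells, normal cells into healthy, pyknosed or fragmented nuclei, and pyknosed cells into mitotic or apoptotic. The tubulin, mitochondrial-mass and membrane-permeability phenotypes are per cents of healthy-nucleus cells.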

[1] = 12 h, 1 µM, compound concentration 1 uM, replicate 1
[2] = 12 h, 1 µM, compound concentration 1 uM, replicate 2
[3] = 12 h, 10 µM, compound concentration 10 uM, replicate 1
[4] = 12 h, 10 µM, compound concentration 10 uM, replicate 2
[5] = 24 h, 1 µM, compound concentration 1 uM, replicate 1
[6] = 24 h, 1 µM, compound concentration 1 uM, replicate 2
[7] = 24 h, 10 µM, compound concentration 10 uM, replicate 1
[8] = 24 h, 10 µM, compound concentration 10 uM, replicate 2
[9] = 48 h, 1 µM, compound concentration 1 uM, replicate 1
[10] = 48 h, 1 µM, compound concentration 1 uM, replicate 2
[11] = 48 h, 10 µM, compound concentration 10 uM, replicate 1
[12] = 48 h, 10 µM, compound concentration 10 uM, replicate 2

COc1cc(Nc2nccc(-c3cnn4nc(OC)ccc34)n2)cc(C(F)(F)F)c1 was tested, and the “Population Apoptotic (%)” value [1] was 42%, the “Population Fragmented Nuclei (%)” value [1] was 22% and the “Population Healthy Nuclei (%)” value [1] was 47%. For the same compound, the “Population Hoechst High Intensity Objects (%)” value [1] was 21%, the “Population Membrane Permeable-Phenotype (%)” value [1] was 25% and the “Population Mitochondria Different-Phenotype (%)” value [1] was 6%. For the same compound, the “Population Mitotic Cells (%)” value [1] was 57%, the “Population Normal (%)” value [1] was 78% and the “Population Pyknosed Nuclei (%)” value [1] was 30%. The “Population Tubulin-Different-Phenotype (%)” value [1] was 43%, the “Total Cell Count” value [1] was 87 and the “Population Apoptotic (%)” value [2] was 50%. For the same compound, the “Population Fragmented Nuclei (%)” value [2] was 8%, the “Population Healthy Nuclei (%)” value [2] was 86% and the “Population Hoechst High Intensity Objects (%)” value [2] was 3%. For the same compound, the “Population Membrane Permeable-Phenotype (%)” value [2] was 2%, the “Population Mitochondria Different-Phenotype (%)” value [2] was 16% and the “Population Mitotic Cells (%)” value [2] was 50%. The “Population Normal (%)” value [2] was 96%, the “Population Pyknosed Nuclei (%)” value [2] was 5% and the “Population Tubulin-Different-Phenotype (%)” value [2] was 16%. The “Total Cell Count” value [2] was 44, the “Population Apoptotic (%)” value [3] was 57% and the “Population Fragmented Nuclei (%)” value [3] was 66%. For the same compound, the “Population Healthy Nuclei (%)” value [3] was 15%, the “Population Hoechst High Intensity Objects (%)” value [3] was 48% and the “Population Membrane Permeable-Phenotype (%)” value [3] was 13%. The “Population Mitochondria Different-Phenotype (%)” value [3] was 13%, the “Population Mitotic Cells (%)” value [3] was 42% and the “Population Normal (%)” value [3] was 51%. The “Population Pyknosed Nuclei (%)” value [3] was 17%, the “Population Tubulin-Different-Phenotype (%)” value [3] was 47% and the “Total Cell Count” value [3] was 283. For the same compound, the “Population Apoptotic (%)” value [4] was 33%, the “Population Fragmented Nuclei (%)” value [4] was 27% and the “Population Healthy Nuclei (%)” value [4] was 61%. For the same compound, the “Population Hoechst High Intensity Objects (%)” value [4] was 34%, the “Population Membrane Permeable-Phenotype (%)” value [4] was 3% and the “Population Mitochondria Different-Phenotype (%)” value [4] was 6%. For the same compound, the “Population Mitotic Cells (%)” value [4] was 66%, the “Population Normal (%)” value [4] was 65% and the “Population Pyknosed Nuclei (%)” value [4] was 11%. For the same compound, the “Population Tubulin-Different-Phenotype (%)” value [4] was 15%, the “Total Cell Count” value [4] was 82 and the “Population Apoptotic (%)” value [5] was 75%. For the same compound, the “Population Fragmented Nuclei (%)” value [5] was 22%, the “Population Healthy Nuclei (%)” value [5] was 50% and the “Population Hoechst High Intensity Objects (%)” value [5] was 19%. For the same compound, the “Population Membrane Permeable-Phenotype (%)” value [5] was 8%, the “Population Mitochondria Different-Phenotype (%)” value [5] was 10% and the “Population Mitotic Cells (%)” value [5] was 25%. For the same compound, the “Population Normal (%)” value [5] was 80%, the “Population Pyknosed Nuclei (%)” value [5] was 27% and the “Population Tubulin-Different-Phenotype (%)” value [5] was 32%. The “Total Cell Count” value [5] was 92, the “Population Apoptotic (%)” value [6] was 45% and the “Population Fragmented Nuclei (%)” value [6] was 10%. For the same compound, the “Population Healthy Nuclei (%)” value [6] was 77%, the “Population Hoechst High Intensity Objects (%)” value [6] was 2% and the “Population Membrane Permeable-Phenotype (%)” value [6] was 4%. The “Population Mitotic Cells (%)” value [6] was 54%, the “Population Normal (%)” value [6] was 97% and the “Population Pyknosed Nuclei (%)” value [6] was 12%. The “Population Tubulin-Different-Phenotype (%)” value [6] was 19%, the “Total Cell Count” value [6] was 43 and the “Population Apoptotic (%)” value [7] was 46%. The “Population Fragmented Nuclei (%)” value [7] was 57%, the “Population Healthy Nuclei (%)” value [7] was 21% and the “Population Hoechst High Intensity Objects (%)” value [7] was 54%. For the same compound, the “Population Membrane Permeable-Phenotype (%)” value [7] was 23%, the “Population Mitochondria Different-Phenotype (%)” value [7] was 11% and the “Population Mitotic Cells (%)” value [7] was 53%. The “Population Normal (%)” value [7] was 45%, the “Population Pyknosed Nuclei (%)” value [7] was 21% and the “Population Tubulin-Different-Phenotype (%)” value [7] was 42%. For the same compound, the “Total Cell Count” value [7] was 273, the “Population Apoptotic (%)” value [8] was 50% and the “Population Fragmented Nuclei (%)” value [8] was 26%. The “Population Healthy Nuclei (%)” value [8] was 56%, the “Population Hoechst High Intensity Objects (%)” value [8] was 29% and the “Population Membrane Permeable-Phenotype (%)” value [8] was 0%. For the same compound, the “Population Mitochondria Different-Phenotype (%)” value [8] was 23%, the “Population Mitotic Cells (%)” value [8] was 50% and the “Population Normal (%)” value [8] was 70%. For the same compound, the “Population Pyknosed Nuclei (%)” value [8] was 17%, the “Population Tubulin-Different-Phenotype (%)” value [8] was 11% and the “Total Cell Count” value [8] was 90. For the same compound, the “Population Apoptotic (%)” value [9] was 64%, the “Population Fragmented Nuclei (%)” value [9] was 32% and the “Population Healthy Nuclei (%)” value [9] was 50%. The “Population Hoechst High Intensity Objects (%)” value [9] was 11%, the “Population Mitochondria Different-Phenotype (%)” value [9] was 0% and the “Population Mitotic Cells (%)” value [9] was 35%. For the same compound, the “Population Normal (%)” value [9] was 88%, the “Population Pyknosed Nuclei (%)” value [9] was 17% and the “Population Tubulin-Different-Phenotype (%)” value [9] was 21%. For the same compound, the “Total Cell Count” value [9] was 92, the “Population Apoptotic (%)” value [10] was 66% and the “Population Fragmented Nuclei (%)” value [10] was 39%. For the same compound, the “Population Healthy Nuclei (%)” value [10] was 56%, the “Population Hoechst High Intensity Objects (%)” value [10] was 10% and the “Population Membrane Permeable-Phenotype (%)” value [10] was 17%. The “Population Mitochondria Different-Phenotype (%)” value [10] was 4%, the “Population Mitotic Cells (%)” value [10] was 33% and the “Population Normal (%)” value [10] was 89%. The “Population Pyknosed Nuclei (%)” value [10] was 4%, the “Population Tubulin-Different-Phenotype (%)” value [10] was 29% and the “Total Cell Count” value [10] was 82. The “Population Apoptotic (%)” value [11] was 69%, the “Population Fragmented Nuclei (%)” value [11] was 69% and the “Population Healthy Nuclei (%)” value [11] was 21%. For the same compound, the “Population Hoechst High Intensity Objects (%)” value [11] was 51%, the “Population Membrane Permeable-Phenotype (%)” value [11] was 10% and the “Population Mitochondria Different-Phenotype (%)” value [11] was 6%. For the same compound, the “Population Mitotic Cells (%)” value [11] was 30%, the “Population Normal (%)” value [11] was 48% and the “Population Pyknosed Nuclei (%)” value [11] was 9%. For the same compound, the “Population Tubulin-Different-Phenotype (%)” value [11] was 56%, the “Total Cell Count” value [11] was 291 and the “Population Apoptotic (%)” value [12] was 50%. The “Population Fragmented Nuclei (%)” value [12] was 39%, the “Population Healthy Nuclei (%)” value [12] was 59% and the “Population Hoechst High Intensity Objects (%)” value [12] was 26%. The “Population Membrane Permeable-Phenotype (%)” value [12] was 4%, the “Population Mitochondria Different-Phenotype (%)” value [12] was 8% and the “Population Mitotic Cells (%)” value [12] was 50%. The “Population Normal (%)” value [12] was 73%, the “Population Pyknosed Nuclei (%)” value [12] was 1% and the “Population Tubulin-Different-Phenotype (%)” value [12] was 40%. The “Total Cell Count” value [12] was 205.

For Cc1ccccc1C(c1ccccc1C)N1C2CCC1CC(O)(c1ccccc1)C2 (centres undefined), the “Population Apoptotic (%)” value [1] was 68%, the “Population Fragmented Nuclei (%)” value [1] was 14% and the “Population Healthy Nuclei (%)” value [1] was 40%. The “Population Mitotic Cells (%)” value [1] was 31%, the “Population Normal (%)” value [1] was 84% and the “Population Pyknosed Nuclei (%)” value [1] was 44%. For the same compound, the “Total Cell Count” value [1] was 127, the “Population Apoptotic (%)” value [2] was 50% and the “Population Fragmented Nuclei (%)” value [2] was 9%. For the same compound, the “Population Healthy Nuclei (%)” value [2] was 81%, the “Population Hoechst High Intensity Objects (%)” value [2] was 9% and the “Population Mitotic Cells (%)” value [2] was 50%. For the same compound, the “Population Normal (%)” value [2] was 90%, the “Population Pyknosed Nuclei (%)” value [2] was 9% and the “Total Cell Count” value [2] was 80. For the same compound, the “Population Apoptotic (%)” value [3] was 63%, the “Population Fragmented Nuclei (%)” value [3] was 23% and the “Population Healthy Nuclei (%)” value [3] was 44%. For the same compound, the “Population Mitotic Cells (%)” value [3] was 36%, the “Population Normal (%)” value [3] was 85% and the “Population Pyknosed Nuclei (%)” value [3] was 32%. For the same compound, the “Total Cell Count” value [3] was 161, the “Population Apoptotic (%)” value [4] was 40% and the “Population Healthy Nuclei (%)” value [4] was 81%. The “Population Mitotic Cells (%)” value [4] was 60%, the “Population Normal (%)” value [4] was 86% and the “Total Cell Count” value [4] was 71. For the same compound, the “Population Apoptotic (%)” value [5] was 62%, the “Population Healthy Nuclei (%)” value [5] was 55% and the “Population Hoechst High Intensity Objects (%)” value [5] was 20%. The “Population Mitotic Cells (%)” value [5] was 37%, the “Population Normal (%)” value [5] was 79% and the “Population Pyknosed Nuclei (%)” value [5] was 28%. The “Total Cell Count” value [5] was 107, the “Population Fragmented Nuclei (%)” value [6] was 9% and the “Population Healthy Nuclei (%)” value [6] was 77%. For the same compound, the “Population Hoechst High Intensity Objects (%)” value [6] was 4%, the “Population Mitotic Cells (%)” value [6] was 80% and the “Population Normal (%)” value [6] was 95%. For the same compound, the “Total Cell Count” value [6] was 89, the “Population Apoptotic (%)” value [7] was 47% and the “Population Fragmented Nuclei (%)” value [7] was 23%. For the same compound, the “Population Healthy Nuclei (%)” value [7] was 47%, the “Population Hoechst High Intensity Objects (%)” value [7] was 8% and the “Population Mitotic Cells (%)” value [7] was 52%. For the same compound, the “Population Normal (%)” value [7] was 91%, the “Population Pyknosed Nuclei (%)” value [7] was 28% and the “Total Cell Count” value [7] was 159. The “Population Apoptotic (%)” value [8] was 50%, the “Population Fragmented Nuclei (%)” value [8] was 20% and the “Population Healthy Nuclei (%)” value [8] was 65%. The “Population Mitotic Cells (%)” value [8] was 50%, the “Population Normal (%)” value [8] was 93% and the “Total Cell Count” value [8] was 85. The “Population Apoptotic (%)” value [9] was 61%, the “Population Fragmented Nuclei (%)” value [9] was 30% and the “Population Healthy Nuclei (%)” value [9] was 51%. The “Population Hoechst High Intensity Objects (%)” value [9] was 16%, the “Population Mitotic Cells (%)” value [9] was 38% and the “Population Normal (%)” value [9] was 83%. For the same compound, the “Total Cell Count” value [9] was 121, the “Population Apoptotic (%)” value [10] was 0% and the “Population Fragmented Nuclei (%)” value [10] was 60%. The “Population Healthy Nuclei (%)” value [10] was 40%, the “Population Hoechst High Intensity Objects (%)” value [10] was 0% and the “Population Mitotic Cells (%)” value [10] was 0%. For the same compound, the “Population Normal (%)” value [10] was 100%, the “Population Pyknosed Nuclei (%)” value [10] was 0% and the “Total Cell Count” value [10] was 5. The “Population Apoptotic (%)” value [11] was 40%, the “Population Fragmented Nuclei (%)” value [11] was 30% and the “Population Healthy Nuclei (%)” value [11] was 59%. For the same compound, the “Population Mitotic Cells (%)” value [11] was 60%, the “Population Normal (%)” value [11] was 92% and the “Population Pyknosed Nuclei (%)” value [11] was 9%. The “Total Cell Count” value [11] was 170, the “Population Apoptotic (%)” value [12] was 100% and the “Population Fragmented Nuclei (%)” value [12] was 35%. The “Population Healthy Nuclei (%)” value [12] was 62%, the “Population Hoechst High Intensity Objects (%)” value [12] was 4% and the “Population Mitotic Cells (%)” value [12] was 0%. For the same compound, the “Population Normal (%)” value [12] was 95%, the “Population Pyknosed Nuclei (%)” value [12] was 1% and the “Total Cell Count” value [12] was 118.
